GPR7 antag: GPR7 receptor antagonists, primary screen, cell-based, fluorescence, single concentration; GPR7-expressing cells, fluorescence antagonist assay; Neuropeptides B/W receptor type 1 (Homo sapiens), P48145; inhibition, % at 4.4 µM; actives 1.1% (n = 290,000); in the data active = inhibition above about 16%, passing the limit was not always enough;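 note: cells stimulated with the agonist NPW; 0% = agonist with vehicle and 100% = vehicle without agonist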
Target sequence (P48145 whole entry, looked up): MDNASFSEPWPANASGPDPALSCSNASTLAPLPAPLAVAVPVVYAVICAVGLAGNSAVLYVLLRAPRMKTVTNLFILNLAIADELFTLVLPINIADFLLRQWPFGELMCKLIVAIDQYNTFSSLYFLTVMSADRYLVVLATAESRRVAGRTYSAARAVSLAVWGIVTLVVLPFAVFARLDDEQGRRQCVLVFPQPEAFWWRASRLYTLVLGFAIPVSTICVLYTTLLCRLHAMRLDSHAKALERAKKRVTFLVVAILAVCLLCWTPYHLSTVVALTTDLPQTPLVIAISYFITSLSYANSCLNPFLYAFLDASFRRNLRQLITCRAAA
OX1R antag-1: antagonists of human orexin 1 receptor (OX1R); OX1R-expressing cells, FRET antagonist read-out; AID 485270, 2010; inhibition, % at 6.6 µM; actives 1.8% (n = 330,000); in the data active = inhibition mostly above about 38%, no sharp cut-off; inactive = mostly below about 40%;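 note: 0% = agonist challenge alone and 100% = reference antagonist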
MPTP inh: mitochondrial permeability transition pore inhibitors, primary screen, biochemical, isolated mouse mitochondria, absorbance; Ca2+ swelling absorbance, 30 min; inhibition, % at 10 µM; actives 1.4% (n = 360,000); AID 602449, 2012;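 active = inhibition of 50% or more, scaled per plate between neutral and stimulator controls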;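 note: 0% = DMSO wells given calcium and 100% = 1 mM EGTA wells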
CHO parental Ca: ATP-evoked calcium signal inhibitors, parental CHO, primary screen, counter-screen for OX1R antagonist project, cell-based, fluorescence, Fluo-8 calcium dye | parental CHO-K1, ATP-induced calcium, Fluo-8 fluorescence | inhibition, % at 5.6 µM | actives 0.63% (n = 330,000);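 active = inhibition above that plate's mean sample inhibition plus 3 SD, cut at about 26% in these data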;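 note: 0% = ATP-challenged DMSO wells and 100% = DMSO wells without ATP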
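Material – parental CHO cells · Reagent – ATP stimulus · Compound – single nominal dose of 5.6 µM per compound · Detection – Fluo-8 fluorescence · Read-out basis – percent inhibition of calcium signal · Controls – ATP-challenged DMSO wells low, unchallenged DMSO wells high · Repeats – no replicates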
OX1R antag-2: OX1R (HCRTR1) antagonists, primary screen, fluorescence, CHO/OX1R cells, Fluo-8 calcium, orexin A | Orexin/Hypocretin receptor type 1 (Homo sapiens), O43613 | inhibition, % at 5 µM | Fluo-8 calcium fluorescence | actives 0.43% (n = 330,000);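 active = inhibition above its plate's threshold, mean inhibition of all tested compounds on the plate plus 3 SD, cut at about 37% in these data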;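 note: 0% = orexin A challenge wells and 100% = SB-334867-A antagonist wells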
OX1R Ca confirm: OX1R (HCRTR1) antagonists, confirmation, fluorescence, CHO/OX1R cells, Fluo-8 calcium, orexin A; shares compounds with OX1R antag-2; actives 38% (n = 1,100); inhibition, % at 5 µM; orexin A calcium Fluo-8 fluorescence; AID 492963, 2010; in the data active = inhibition above about 29%;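 note: 0% = agonist challenge alone and 100% = reference antagonist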
CHO Ca counter: ATP-evoked calcium inhibition in parental CHO, counter-screen for OX1R antagonist project, cell-based, fluorescence, CHO-K1, triplicate; shares compounds with OX1R antag-2; ATP-induced calcium, Fluo-8 fluorescence; inhibition, % at 5.6 µM; actives 9.3% (n = 1,100);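 active = inhibition above a per-plate limit, the mean inhibition of that plate's test compounds plus 3 SD, cut at about 25% in these data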;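 note: 0% = ATP challenge with DMSO and 100% = DMSO without ATP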
* = called active by the depositor; x = no result given. Rows were chosen to be rich in hits. Some 3.8% of all compounds tested hit in one or more screens of this group.

SMILES	GPR7 antag	OX1R antag-1	MPTP inh	CHO parental Ca	OX1R antag-2	OX1R Ca confirm	CHO Ca counter
C=CC(COCc1ccccc1)N([C@@H](Cc1ccccc1)C(=O)OC)S(=O)(=O)c1ccccc1Br (some centres not stated)	x	11	1	29	80*	11	20
CCC(NC(=O)C(C)NC)C(=O)N1CCCC1C(=O)NC1CCCc2ccccc21 (configuration not stated)	x	0	-1	-11	-10	x	x
CCOC(=O)c1csc(Nc2nc3ccc(F)cc3s2)n1	-15	15	2	27	39	27	26*
CCOC(=O)C1=CC[C@@H](c2cccc(C)c2)N(S(=O)(=O)c2ccc(C)cc2)[C@H]1C(=O)OCC	x	22	0	-6	36	-10	2
O=S(=O)(/C=C/c1ccccc1)N1CCN(c2nc(-c3cccnc3)nc3ccccc23)CC1	-20	42	-1	-47	-14	x	x
O=C(COC(=O)[C@H](Cc1c[nH]c2ccccc12)NC(=O)c1cccs1)NCc1ccccc1	1	16	0	17	33	23	0
CCOC(=O)C1=CC[C@@H](c2ccccc2Cl)N(S(=O)(=O)c2ccc(C)cc2)[C@H]1C(=O)OCC	x	27	-3	10	60*	10	5
O=C(CC1SC(=NCC2CCCO2)NC1=O)Nc1cc([N+](=O)[O-])ccc1Cl (configuration not stated)	-5	14	1	-6	-10	x	x
COc1ccc(NC(=O)C(c2ccnc3ccccc23)n2c(=O)c(-c3ccccc3)nc3ccccc32)cc1 (configuration not stated)	x	x	0	x	x	x	x
O=C(COc1ccccc1[N+](=O)[O-])Nc1ccc(N2CCN(C(=O)c3cccs3)CC2)cc1	-24	34	43	25	22	62*	36*
CCOCCCNC(=O)/C(C#N)=C/c1ccc(Cl)c([N+](=O)[O-])c1	-5	26	-1	-3	-25	x	x
O=C(O)c1ccccc1NC(=O)C1CCCO1 (configuration not stated)	-1	11	0	5	4	x	x
Cc1cc([N+](=O)[O-])ccc1NCc1ccccc1	10	12	4	18	50*	18	16
CCOC(=O)c1cc(CC)sc1/N=C/c1c(O)ccc2ccccc12	-3	12	-8	-4	-7	x	x
COc1cc(CNCCc2ccc(S(N)(=O)=O)cc2)ccc1OCC(=O)NC1CCCCC1	9	-3	-2	-16	-6	x	x
Cc1cc(O)cc(C)c1NS(=O)(=O)c1ccc2ccccc2c1	5	5	0	-10	-23	x	x
O=S(=O)(c1ccc2c(c1)OCCO2)N1CCN(Cc2ccccc2)CC1	4	15	-9	-2	28	-4	-4
CCc1cccc(C)c1NC(=O)CN(C)C1=NS(=O)(=O)c2ccccc21	x	7	0	-4	-16	x	x
O=C(c1ccccc1Cl)N1CCN(C(=O)C2CCCO2)CC1 (configuration not stated)	x	x	0	x	x	x	x
CCOC(=O)c1nn(-c2cc(C(=O)OC)cc(C(=O)OC)c2)cc1O	-10	3	0	-5	0	x	x
CC1(C(=O)NS(=O)(=O)c2cccc(Cl)c2)CCN1C(=O)CC1CC1 (configuration not stated)	x	x	0	x	x	x	x
O=C(CC[C@H]1O[C@@H](n2cnc3c(NC(=O)c4ccccc4)ncnc32)[C@H](O)[C@@H]1O)NCCCN1CCCC1=O	x	x	-3	x	x	x	x
COc1ccc(CN2C(=O)c3cccc4cccc(c34)C2c2nc3ccccc3[nH]2)cc1 (configuration not stated)	x	x	1	x	x	x	x
CN(Cc1ccc2c(c1)OCCO2)C(=O)CSc1ncnc2sccc12	x	0	1	-26	-22	x	x
CCOC(=O)C1=CCN(S(=O)(=O)c2ccc(Cl)cc2)C1c1cccc(C)c1 (configuration not stated)	x	x	1	x	x	x	x
SMILES	GPR7 antag	OX1R antag-1	MPTP inh	CHO parental Ca	OX1R antag-2	OX1R Ca confirm	CHO Ca counter
Cc1nc(NC(=O)c2ccccc2)sc1-c1csc(NCc2ccccc2)n1	1	21	1	-14	-17	x	x
CCCNC(=O)c1cc(C2CCCN(C(=O)C3CCCCC3)C2)on1 (configuration not stated)	x	x	-1	x	x	x	x
O=c1[nH]nc(-c2ccc(NCCCO)c([N+](=O)[O-])c2)c2ccccc12	3	27	1	1	-16	x	x
CCCOP(=O)(OCCC)C(Nc1ccc(C(C)C)cc1)c1ccc([N+](=O)[O-])cc1 (configuration not stated)	13	2	3	-6	55*	-2	-27
O=C(NCC(=O)N1CC(O)CC1C(=O)N1CCCC1C(=O)OCc1ccccc1)OCc1ccccc1 (configuration not stated)	2	-5	-3	3	0	x	x
Cc1cccc(NC(=O)C2CCCN2C(=O)Oc2ccccc2)c1C (configuration not stated)	-5	0	-1	-1	34	-4	-1
Cc1cccc(N=Nc2c(N)n[nH]c2-c2ccc(Cl)cc2)c1	-15	7	5	21	27	-5	-7
COc1ccc(C2=NN(C(=O)CCC(=O)O)C(c3ccc(Br)cc3)C2)cc1 (configuration not stated)	-1	6	0	10	-11	x	x
COc1ccc(CCNC(=O)C(=O)NCC2OCCN2S(=O)(=O)c2ccccc2)cc1 (configuration not stated)	-5	6	0	-13	-19	x	x
O=[N+]([O-])c1cccc(CNc2ccc3c(c2)CCC3)c1	-14	23	2	-8	-11	x	x
O=c1[nH]c(/C=C/c2ccccc2Cl)nc2ccccc12	16	10	0	-6	-30	x	x
CCCCNC(=S)Nc1ccccc1Cc1ccccc1	-7	20	0	-18	-35	x	x
COc1ccc(Cl)cc1NC(=O)c1[nH]nc(OC)c1[N+](=O)[O-]	-17	15	2	10	105*	-1	-4
CCOC(=O)C1CCCN(c2ccc(NC(=O)c3snc4c(=O)[nH]cnc34)cc2)C1 (configuration not stated)	-7	36	8	-8	-10	x	x
